Experimental data taken from ChEMBL document CHEMBL3352730, “Synthesis and effects on cell viability of flavonols and 3-methyl ether derivatives on human leukemia cells” (Eur J Med Chem, 2014).
pIC50: −log10 of the molar value.

Assays:
[1] = Cytotoxicity against human HL60 cells after 72 hrs by MTT assay; type: functional, cell-based; settings: HL-60, 72 h
How it was run: (§1)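 MTT colorimetric assay with 72 h continuous exposure. IC50 was fitted per experiment by non-linear regression. Values are means with SE from at least three independent experiments, each run in triplicate.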

[2] = Cytotoxicity against human HL60/MX1 cells after 72 hrs by MTT assay; type: functional, cell-based; settings: HL60/MX1, 72 h; how it was run: as §1
Raji = experiment: Cytotoxicity against human Raji cells after 72 hrs by MTT assay; type: functional, cell-based; how it was run: as §1
HL-60 = experiment: Induction of apoptosis in human HL60 cells at 30 uM after 24 hrs by propidium iodide staining based flow cytometry (reference value: 3.8 +/- 0.6%); type: functional

| SMILES | pIC50 [1] | further results |
| --- | --- | --- |
| COc1ccc(-c2oc3cc(OC)ccc3c(=O)c2O)cc1 | 3.83 | – |
| COc1cc(-c2oc3ccccc3c(=O)c2O)cc(OC)c1OC | 3.86 | – |
| COc1ccc(-c2oc3ccccc3c(=O)c2OC)c(OC)c1C | 4.02 | – |
| COc1ccc2c(=O)c(O)c(-c3cc(OC)c(OC)c(OC)c3)oc2c1 | 4.47 | – |
| COc1ccc(-c2oc3cc(OC)ccc3c(=O)c2OC)cc1 | 3.91 | – |
| COc1ccc(-c2oc3ccccc3c(=O)c2O)c(OC)c1 | 4.28 | – |
| COc1ccc2c(=O)c(OC)c(-c3cc(OC)c(OC)c(OC)c3)oc2c1 | 4.68 | – |
| COc1cc([C@@H]2c3cc4c(cc3[C@@H](O[C@@H]3O[C@@H]5CO[C@@H](C)O[C@H]5[C@H](O)[C@H]3O)[C@H]3COC(=O)[C@H]23)OCO4)cc(OC)c1O [ETOPOSIDE] | 6.22 | – |
| COc1ccc(-c2oc3ccccc3c(=O)c2O)c(OC)c1C | 4.49 | – |
| O=c1c(O)c(-c2ccc(Cl)cc2)oc2ccccc12 | 3.99 | – |
| O=c1c(O)c(-c2ccccc2Cl)oc2ccccc12 | 4.97 | pIC50 [2]: < 4.52; pIC50 (Raji): < 4.52; Activity (HL-60): 14.9% |
| COc1c(-c2ccc(Cl)cc2)oc2ccccc2c1=O | 4.59 | – |
| COc1c(-c2cccc3ccccc23)oc2ccccc2c1=O | 4.80 | – |
| COc1ccc2c(=O)c(OC)c(-c3ccc(OC)c(C)c3OC)oc2c1 | 4.57 | – |
| COc1ccccc1-c1oc2ccccc2c(=O)c1O | 4.52 | – |
| COc1ccc(-c2oc3ccccc3c(=O)c2OC)cc1 | 4.41 | – |
| COc1c(-c2ccc(Br)cc2)oc2ccccc2c1=O | 4.68 | – |
| COc1cc(O)c2c(=O)c(OC)c(-c3ccc(OC)c(OC)c3)oc2c1 [RETUSIN] | 4.55 | – |
| COc1ccc(-c2oc3ccccc3c(=O)c2OC)c(OC)c1 | 4.47 | – |
| O=c1c(O)c(-c2ccc(O)c(O)c2)oc2cc(O)cc(O)c12 [QUERCETIN] | 4.33 | – |
| COc1ccccc1-c1oc2ccccc2c(=O)c1OC | 4.01 | – |
